Where “and” joins values, the source holds several entries; their conditions need not be identical. Equal values may be shown once.
What was measured:
[1] = Half life in Sprague-Dawley rat at 10 mg/kg, po and 2 mg/kg, iv; assay type: ADME, organism-based; conditions: in vivo
How it was run: (§1)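 Sprague-Dawley rats, n = 3, dosed orally at 10 mg/kg and iv at 2 mg/kg. F% from oral versus iv exposure; half-life in hours, clearance in mL/min/kg.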

[2] = Oral bioavailability in Sprague-Dawley rat at 10 mg/kg, po and 2 mg/kg, iv; assay type: ADME, organism-based; conditions: in vivo; how it was run: as §1
B1 bradykinin receptor [3] = biological target: T1, B1 bradykinin receptor (Homo sapiens, UniProt P46663); assay: Displacement of [3H]des-Arg10 Leu9 kallidin from human bradykinin B1 receptor expressed in CHO cells; assay type: cell-based
T1 sequence (P46663 whole entry): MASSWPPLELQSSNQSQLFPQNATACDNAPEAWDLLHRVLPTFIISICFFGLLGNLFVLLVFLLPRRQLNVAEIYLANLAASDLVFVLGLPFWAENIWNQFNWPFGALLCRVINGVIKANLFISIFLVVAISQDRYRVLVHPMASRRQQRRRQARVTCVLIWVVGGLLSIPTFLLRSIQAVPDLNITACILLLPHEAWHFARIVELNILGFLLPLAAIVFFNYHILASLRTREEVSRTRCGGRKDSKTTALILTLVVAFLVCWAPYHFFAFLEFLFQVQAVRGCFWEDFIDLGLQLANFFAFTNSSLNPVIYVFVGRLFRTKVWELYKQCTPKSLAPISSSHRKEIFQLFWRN
How it was run: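 Membranes from CHO cells stably expressing human B1, used at 0.2 mg/mL protein in pH 7.4 HEPES/NaCl/KCl buffer with 100 nM enalaprilat, 140 µg/mL bacitracin and 0.1% BSA. Radioligand 0.2 nM [3H]des-arg10 leu9 kallidin, 2% DMSO final, incubated 60 min at 22 °C, then filtered and counted. Nonspecific binding defined with 1 µM des-arg10 kallidin. Ki values, at least two experiments averaged.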

[4] = Clearance in Sprague-Dawley rat at 10 mg/kg, po and 2 mg/kg, iv; assay type: ADME, organism-based; conditions: in vivo; how it was run: as §1
[5] = Half life in rhesus monkey at 3 mg/kg, po and 1 mg/kg, iv; assay type: ADME, organism-based, Macaca mulatta; conditions: in vivo
How it was run: (§2)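 Rhesus monkeys, n = 2, dosed orally at 3 mg/kg and iv at 1 mg/kg. F%, half-life in hours, clearance in mL/min/kg.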

[6] = Oral bioavailability in rhesus monkey at 3 mg/kg, po and 1 mg/kg, iv; assay type: ADME, organism-based, Macaca mulatta; conditions: in vivo; how it was run: as §2
[7] = Clearance in rhesus monkey at 3 mg/kg, po and 1 mg/kg, iv; assay type: ADME, organism-based, Macaca mulatta; conditions: in vivo; how it was run: as §2
[8] = Clearance in Mongrel dog at 3 mg/kg, po and 1 mg/kg, iv; assay type: ADME, organism-based, Canis lupus familiaris; conditions: in vivo
How it was run: (§3)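 Mongrel dogs, n = 2, dosed orally at 3 mg/kg and iv at 1 mg/kg. F%, half-life in hours, clearance in mL/min/kg.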

[9] = Half life in Mongrel dog at 3 mg/kg, po and 1 mg/kg, iv; assay type: ADME, organism-based, Canis lupus familiaris; conditions: in vivo; how it was run: as §3
human MDR1 (P-gp) = assay: (§4) Apparent permeability in LLC-PK1 cells expressing human MDR1; assay type: ADME, cell-based, Sus scrofa; conditions: pig, LLC-PK1
How it was run: (§5)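 LLC-PK1 cells expressing human MDR1, grown in M199 with 10% FBS on 96-well filters and used on day 4. Equilibrated 30 min in HBSS with 1 mM HEPES, then test compound at 5 µM. 1 µM verapamil served as P-gp substrate control. Transport in both directions measured in triplicate by LC/MS/MS or scintillation.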

B1 bradykinin receptor [10] = biological target: T1, B1 bradykinin receptor; assay: Activity at human bradykinin B1 receptor assessed as inhibition of Des-arg kallidin-induced increase of cytosolic calcium in CHO cells by FLIPR; assay type: functional, cell-based
How it was run: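 CHO cells stably expressing human B1 receptor, seeded 25 000/well and grown overnight at 37 °C, then loaded 60 min at 37 °C with 4 µM fluo-3 AM and 1 mM probenecid. Antagonist added 2 min before 3 nM des-arg10 kallidin, run at 37 °C. At least eight concentrations per curve give IC50. At least two experiments averaged.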

[11] = Oral bioavailability in Mongrel dog at 3 mg/kg, po and 1 mg/kg, iv; assay type: ADME, organism-based, Canis lupus familiaris; conditions: in vivo; how it was run: as §3
LLC-PK1 [12] = assay: Ratio of transport from basolateral to apical over apical to basolateral in LLC-PK1 cells expressing human MDR1; assay type: ADME, cell-based, Sus scrofa; conditions: pig; how it was run: as §5
B2 bradykinin receptor = biological target: T2, B2 bradykinin receptor (Homo sapiens, UniProt P30411); assay: Inhibition of human bradykinin B2 receptor
T2 sequence (P30411 whole entry): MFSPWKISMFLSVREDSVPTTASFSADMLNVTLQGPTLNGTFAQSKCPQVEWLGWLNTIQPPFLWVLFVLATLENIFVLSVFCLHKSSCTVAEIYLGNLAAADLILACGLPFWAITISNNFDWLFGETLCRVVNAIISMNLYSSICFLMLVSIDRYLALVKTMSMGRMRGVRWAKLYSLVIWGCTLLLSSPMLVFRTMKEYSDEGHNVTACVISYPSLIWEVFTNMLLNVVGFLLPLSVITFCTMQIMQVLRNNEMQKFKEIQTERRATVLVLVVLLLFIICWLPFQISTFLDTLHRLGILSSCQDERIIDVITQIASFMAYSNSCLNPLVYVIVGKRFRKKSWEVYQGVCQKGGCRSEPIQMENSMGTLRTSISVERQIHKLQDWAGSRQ
How it was run: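 Human B2 receptor expressed in CHO cells, membrane binding with 1 nM [3H]bradykinin, 2% DMSO final, 60 min at 22 °C, then filtered and counted. Nonspecific binding defined with 1 µM bradykinin. Ki reported.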

LLC-PK1 [13] = assay: as §4; assay type: ADME, cell-based, Sus scrofa; conditions: pig, llc-pk1; how it was run: as §5
[14] = Stability in monkey liver microsomes; assay type: ADME, Macaca mulatta, Microsome; conditions: rhesus monkey
[15] = Stability in dog liver microsomes; assay type: ADME, Canis lupus familiaris, Microsome
Liver microsomes [16] = assay: Stability in human liver microsomes; assay type: ADME, Microsome
[17] = Stability in rat hepatocytes; assay type: ADME, cell-based, Hepatocyte
[18] = Stability in human hepatocytes; assay type: ADME, cell-based, Hepatocyte
Liver microsomes [19] = assay: Stability in rat liver microsomes; assay type: ADME, Microsome
[20] = Lipophilicity, Log P of the compound; assay type: physicochemical; conditions: octanol/water

Row | Structure (SMILES) | half-life [1] [min] | bioavailability [2] [%] | Ki (B1 bradykinin receptor [3]) | clearance [4] [mL/min/kg] | Papp (human MDR1 (P-gp)) [×10⁻⁶ cm/s] | Ratio (LLC-PK1 [12]) | IC50 (B2 bradykinin receptor) [µM] | other results
1 | C[C@@H](NC(=O)C1(NC(=O)C(F)(F)F)CC1)c1ccc(-c2cccc(Cl)c2-c2nnn(C)n2)cc1F | 42 | 50 | 0.66 nM | 12 | – | – | – | –
2 | Cc1noc(-c2c(F)cccc2-c2ccc([C@@H](C)NC(=O)C3(NC(=O)C(F)(F)F)CC3)c(F)c2)n1 | 21 | 27 | 0.51 nM | 28 | 37 | 5.6 | – | half-life [5]: 174 min; bioavailability [6]: 22%; clearance [7]: 15 mL/min/kg; clearance [8]: 6 mL/min/kg; half-life [9]: 234 min; IC50 (B1 bradykinin receptor [10]): 0.89 nM; bioavailability [11]: 35%
3 | COC(=O)c1c(F)cccc1-c1ccc(CNC(=O)C2(NC(=O)C(F)(F)Cl)CC2)c(F)c1 | – | – | 2.5 nM | – | 29 | 2.8 | > 10 | –
4 | COC(=O)c1c(F)cccc1-c1ccc([C@@H](C)NC(=O)C2(NC(=O)C(F)(F)C(F)(F)F)CC2)c(F)c1 | 20.4 | 44 | 1.6 nM and 0.68 nM | 27 | 31 | 1.4 and 3.7 | – | Papp (LLC-PK1 [13]): 28 ×10⁻⁶ cm/s
5 | COC(=O)c1c(F)cccc1-c1ccc(CNC(=O)C2(NC(=O)C(F)(F)C(F)(F)F)CC2)c(F)c1 | – | – | 2.95 nM | – | 31 | 2.2 | > 10 | –
6 | COC(=O)c1c(F)cccc1-c1ccc(CNC(=O)C2(NC(=O)C(F)Cl)CC2)c(F)c1 (configuration not stated) | – | – | 2.8 nM | – | – | – | > 10 | –
7 | COC(=O)c1c(F)cccc1-c1ccc(CNC(=O)C2(NC(C)=O)CC2)c(F)c1 | – | – | 11.6 nM | – | 24 | 6.3 | > 10 | –
8 | COC(=O)c1c(F)cccc1-c1ccc([C@@H](C)NC(=O)C2(NC(=O)C(F)(F)F)CC2)c(F)c1 | 30 | 21 | 0.57 nM | 42 | 28 | 2.3 | – | Stability [14]: Stable; Stability [15]: Stable; half-life [5]: 132 min; Stability (Liver microsomes [16]): Stable; Stability [17]: Stable; bioavailability [6]: 2%; clearance [7]: 28 mL/min/kg; Stability [18]: Stable; Stability (Liver microsomes [19]): Stable; clearance [8]: 21 mL/min/kg; half-life [9]: 102 min; IC50 (B1 bradykinin receptor [10]): 1.9 nM; bioavailability [11]: 5%
9 | COC(=O)c1c(F)cccc1-c1ccc(CNC(=O)C2(NC(=O)C(F)(F)F)CC2)c(F)c1 | – | – | 1.47 nM | – | 23 | 4.1 | > 10 | logP [20]: 2.7
10 | COC(=O)c1c(F)cccc1-c1ccc(CNC(=O)C2(NC(=O)C(C)(Cl)Cl)CC2)c(F)c1 | – | – | 119 nM | – | – | – | > 10 | –
11 | CCC(=O)c1c(Cl)cccc1-c1ccc([C@@H](C)NC(=O)C2(NC(=O)C(F)(F)F)CC2)c(F)c1 | – | – | 1.95 nM | – | 27 | 1.6 | – | –
12 | COC(=O)c1c(F)cccc1-c1ccc(CNC(=O)C2(NC(=O)C(F)F)CC2)c(F)c1 | – | – | 13.5 nM | – | 33 | 3.4 | > 10 | logP [20]: 2.4

From ChEMBL document CHEMBL1139836, “Development of orally bioavailable and CNS penetrant biphenylaminocyclopropane carboxamide bradykinin B1 receptor antagonists” (J Med Chem, 2007)
